Results: ChEMBL document CHEMBL1150955, “Antimycobacterial activities of dehydrocostus lactone and its oxidation products” (1998)
In brackets after ≈: the same amount, converted by molar mass.

Tests used:
[1] = system: Mycobacterium tuberculosis; assay: Antimycobacterial activity against Mycobacterium tuberculosis H37Rv by radiorespirometric bioassay; assay type: functional
Summary of the method: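 Radiorespirometric bioassay giving MIC against strain H37Rv, run essentially per earlier reports; M. tuberculosis experiments usually completed in 10 days.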

Mycobacterium avium = assay: Antimycobacterial activity against Mycobacterium avium by radiorespirometric bioassay; assay type: functional
Summary of the method: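 MIC determined in a radiorespirometric bioassay run essentially per earlier reports; M. avium experiments usually completed within 5 days.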

Row | Structure (SMILES) | MIC [1] [µg/mL] | MIC (Mycobacterium avium) [µg/mL]
1 | C=C1CC[C@H]2C(=C)CC[C@@]3(O)C(=C)C(=O)O[C@@H]3[C@@H]12 | > 128 | –
2 | C=C1C(=O)O[C@@H]2[C@@H]3[C@@H](CC[C@]34CO4)[C@@]3(CC[C@@H]12)CO3 | 128 (≈ 488 µM) | –
3 | C=C1C(=O)O[C@@H]2[C@@H]3[C@@H](CC[C@]34CO4)C(=C)CC[C@@H]12 | 32 (≈ 130 µM) | –
4 | C=C1C(=O)O[C@@H]2[C@@H]3[C@@H](CC[C@@]34CO4)[C@]3(CC[C@@H]12)CO3 | 64 (≈ 244 µM) | –
5 | C=C1C(=O)O[C@@H]2[C@@H]3[C@@H](CC[C@]34CO4)[C@]3(CC[C@@H]12)CO3 | 128 (≈ 488 µM) | –
6 | C=C1CC[C@@H]2[C@H]1[C@H]1OC(=O)C(=C)[C@@H]1CC[C@]21CO1 [DEHYDROCOSTUS LACTONE,10ALPHA(14)EPOXIDE] | 64 (≈ 260 µM) | –
7 | C=C1CC[C@@H]2[C@H]1[C@H]1OC(=O)C(=C)[C@@H]1CC[C@@]21CO1 [DEHYDROCOSTUS LACTONE,10BETA(14)EPOXIDE] | 32 (≈ 130 µM) | –
8 | C=C1CC[C@H]2C(=C)CC[C@H]3C(=C)C(=O)O[C@@H]3[C@@H]12 [DEHYDROCOSTUSLACTONE] | 2 (≈ 8.68 µM) | 16 (≈ 69.5 µM)
9 | C=C1[C@@H]2[C@H]3OC(=O)C(=C)[C@@H]3CCC(=C)[C@@H]2C[C@H]1O [ISOZALUZANIN C] | > 128 | –
10 | C=C1C(=O)O[C@H]2[C@H]1CCC(C)=C1CC[C@@](C)(O)[C@@H]12 [MICHELIOLIDE] | 50 (≈ 201 µM) | –
11 | C=C1C(=O)O[C@H]2[C@H]1[C@@H](O)[C@H](OC(=O)/C(C)=C\C)C(C)=C1C(=O)C=C(C)[C@@]12O [PUMILIN] | 128 (≈ 342 µM) | 128 (≈ 342 µM)
